Shown are actives, neighbours in structure and some others; about 3.9% of the full set was active somewhere.
TAAR1 antag = human TAAR1 antagonism | inhibition, % at 3 µM | hit rate 1.5% among 360,000 | Q96RJ0 | CHO RD-HGA16 TAAR1, Fluo-8 calcium fluorescence, antagonist | AID 624466;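 active = inhibition above a per-plate cutoff, the mean inhibition of test compounds on that plate plus 3 SD, cut at about 49% in these data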
Target sequence (Q96RJ0 whole entry, looked up): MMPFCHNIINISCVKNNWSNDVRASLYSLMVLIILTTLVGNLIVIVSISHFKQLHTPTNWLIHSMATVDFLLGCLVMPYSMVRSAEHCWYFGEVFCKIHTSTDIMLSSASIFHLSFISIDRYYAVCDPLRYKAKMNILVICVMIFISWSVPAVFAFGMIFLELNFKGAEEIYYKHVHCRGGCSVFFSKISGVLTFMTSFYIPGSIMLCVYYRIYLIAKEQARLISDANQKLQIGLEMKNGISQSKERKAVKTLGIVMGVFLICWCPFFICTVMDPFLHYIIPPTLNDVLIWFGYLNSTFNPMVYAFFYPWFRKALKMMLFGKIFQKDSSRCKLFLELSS
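System: RD-HGA16 CHO cells with stable hTAAR1 and Gα16 | Probe or stimulus: EC80 β-phenethylamine stimulus | Dosing: 3 µM, single point | Times: Dye loading 75 min at 37 °C, then 30 min room temperature | Measured by: Fluo-8 calcium-sensitive fluorescence | Read-out basis: % inhibition of agonist calcium response | Replicates: n of 1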
OX1R antag-1 = blocks the human orexin 1 receptor; O43613; OX1R-expressing cells, FRET antagonist read-out; AID 485270; hit rate 1.8% among 330,000; inhibition, % at 6.6 µM; in the data active = inhibition mostly above about 38%, no sharp cut-off; inactive = mostly below about 40%
Target sequence (O43613 whole entry, looked up): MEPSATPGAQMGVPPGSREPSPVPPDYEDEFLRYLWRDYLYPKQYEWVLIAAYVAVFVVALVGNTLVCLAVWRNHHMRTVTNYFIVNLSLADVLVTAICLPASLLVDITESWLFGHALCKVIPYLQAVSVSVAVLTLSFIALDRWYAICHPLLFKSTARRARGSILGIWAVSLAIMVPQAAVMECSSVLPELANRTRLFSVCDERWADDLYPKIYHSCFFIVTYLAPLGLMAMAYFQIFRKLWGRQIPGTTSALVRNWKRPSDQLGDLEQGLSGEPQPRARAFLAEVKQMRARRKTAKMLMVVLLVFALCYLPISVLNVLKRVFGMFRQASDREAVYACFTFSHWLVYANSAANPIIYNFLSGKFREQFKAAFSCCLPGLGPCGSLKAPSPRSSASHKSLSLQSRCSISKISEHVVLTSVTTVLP
CHO parental Ca = signal in parental CHO cells, OX1R antagonist counter-screen; parental CHO-K1, ATP-induced calcium, Fluo-8 fluorescence; AID 463079; inhibition, % at 5.6 µM; hit rate 0.63% among 330,000;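 active = inhibition above that plate's mean sample inhibition plus 3 SD, cut at about 26% in these data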
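Test system: untransfected parental CHO cell line; also added: ATP stimulus; dosing: 5.6 µM, single dose; signal: calcium-sensitive Fluo-8 fluorescence; measure: percent inhibition of ATP-evoked calcium rise, normalized to controls; benchmarks: low control ATP plus DMSO, high control DMSO only; replication: one well per compound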
OX1R antag-2 = blocks the human orexin 1 receptor | O43613 | CHO/OX1R cells, Fluo-8 calcium fluorescence, orexin A | hit rate 0.43% among 330,000 | AID 434989 | inhibition, % at 5 µM;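 active = inhibition above its plate's threshold, mean inhibition of all tested compounds on the plate plus 3 SD, cut at about 37% in these data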
TAAR1 agonist = agonists of human TAAR1. hit rate 0.99% among 360,000. CHO RD-HGA16 TAAR1, Fluo-8 calcium fluorescence; vehicle wells 0%, saturating PEA agonist 100%. activation, % at 3 µM. Q96RJ0;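 active = activation above the mean activation of all test compounds in the run plus 3 SD, cut at about 38% in these data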
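Test system: RD-HGA16 (CHO) cells co-expressing Gα16 and hTAAR1; dosing: one-point dosing at 3 µM (nominal); timing: 17-24 h seeding, 75 min 37 °C dye, 30 min RT; signal: kinetic Fluo-8 calcium fluorescence; read-out basis: % activation relative to PEA EC100 response; controls: DMSO and PEA EC100; replicates: n 1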
Each line names hits and unclear results; the compound was inactive in the other large screens.

C[C@H](CO)N1C[C@H](C)[C@H](CN(C)C(=O)Nc2ccc(F)cc2)Oc2c(NC(=O)c3ccc(-c4nccs4)cc3)cccc2C1=O	TAAR1 antag 54
COc1cccc(C2C(C#N)=C(N)Oc3c2oc(CO)cc3=O)c1OC (stereo not given)	none
O=C1c2ccc([N+](=O)[O-])cc2C(=O)N1Cc1cccnc1	OX1R antag-1 76.5
O=C(CN1C(=O)NC(CCc2ccccc2)C1=O)Nc1ccc(F)c(F)c1F (stereo not given)	TAAR1 agonist 44
CCN(CC)S(=O)(=O)c1cccc(NC(=O)CCSc2ccc(Cl)cc2)c1	CHO parental Ca 48
COc1ccc(OC)c(C(=O)NC2CCSc3ccccc32)c1 (stereo not given)	OX1R antag-1 47.1
O=C(O)C1CCCN1C(=O)c1cccc(Cl)c1 (stereo not given)	none (no result: OX1R antag-1, CHO parental Ca, OX1R antag-2)
CCN=C1SC(C(=O)Nc2cccc(Cl)c2)CC(=O)N1CC (stereo not given)	TAAR1 antag 58
Cc1csc(=O)n1CC(=O)OC(C)C(=O)Nc1ccc(N(C)C)cc1 (stereo not given)	none (no result: OX1R antag-1, CHO parental Ca, OX1R antag-2)
COc1cccc(/C=N/NC(=O)C(=O)NCc2ccco2)c1OC	none
c1csc(-c2csc(-c3cccs3)n2)c1	none
O=C1N2CCCCC1(Sc1ccccc1)CCC2 (stereo not given)	none (no result: OX1R antag-1, CHO parental Ca, OX1R antag-2)
COC(=O)C[C@H]1CC[C@H](NC(=O)c2cccc(F)c2)[C@@H](CO)O1	none (no result: OX1R antag-1, CHO parental Ca, OX1R antag-2)
CCCCNc1c(-c2ccc(SC3CCCCC3)cc2)nc2ccccn12	CHO parental Ca 79.7
COc1cc(CCC(=O)Nc2ccc(Br)c(C(F)(F)F)c2)cc(OC)c1OC	none
Cc1ccc(CCNC(=O)Cn2ccc3cc(S(=O)(=O)N4CCCC4)ccc32)cc1	OX1R antag-1 56.0
COc1ccc(-c2cc(C(=O)NCC(c3ccccc3)N(C)C)c3ccccc3n2)cc1OC (stereo not given)	none
COc1ccc(C2C3=C(Nc4ncnn42)c2ccccc2CCC3)cc1 (stereo not given)	none
Cc1cccc(C)c1N=Nc1c(C)cc(O)cc1C	CHO parental Ca 59.8
CC(C)CCNc1ncnc2c1nnn2Cc1ccccc1Cl	TAAR1 agonist 40.1
CC(C)c1ccc(CNCCCSc2ncccn2)cc1	none
COc1cccc2cc(C(C)N(CCCN3CCOCC3)C(=S)Nc3cc(C)ccc3C)oc12 (stereo not given)	none
CN(C)CCCN(C(=O)c1ccc2c(c1)CCCC2)c1nc2ccc(F)cc2s1	none
CCOc1ccc(C(=O)OCC(=O)Nc2ccc(SC(F)F)cc2)cc1OCC	CHO parental Ca 25.2
Cc1ccc(NC(=O)c2nc(S(=O)(=O)Cc3ccccc3)ncc2Cl)cc1	CHO parental Ca 39
OC[C@@H]1CN(Cc2ccc(Cl)cc2)C[C@H](n2cnc3c(N4CCCC4)ncnc32)O1	none (no result: OX1R antag-1, CHO parental Ca, OX1R antag-2)
O=C(Nc1ccc(Nc2ccccc2)cc1)c1ccc(Cl)c([N+](=O)[O-])c1	TAAR1 antag 51
COc1ccc(OC)c2c1C(=O)CC2C (stereo not given)	none (no result: OX1R antag-1, CHO parental Ca, OX1R antag-2)
CCCc1cc(C(=O)N2CCCC(C(=O)c3cc(C)c(OC)c(C)c3)C2)n(C)n1 (stereo not given)	OX1R antag-1 37
CCOC(=O)C1CCCN(C(=O)c2cc(F)ccc2C)CC1 (stereo not given)	none (no result: OX1R antag-1, CHO parental Ca, OX1R antag-2)
O=C(CCNC(=O)N1CC(=O)Nc2ccccc21)NCc1ccc(Cl)cc1	none (no result: OX1R antag-1, CHO parental Ca, OX1R antag-2)
COCCNC(=O)c1ccccc1NC(=O)COc1ccccc1	none
FC(F)Oc1ccc(NC(=S)NCc2ccccc2)cc1Cl	CHO parental Ca 34
Cc1c(C(=O)N/N=C/c2ccccc2)sc(=S)n1C	OX1R antag-1 91.5
CN(c1ccc(NC(=O)CCc2c[nH]c3ccccc23)cc1)c1ccccn1	none (no result: OX1R antag-1, CHO parental Ca, OX1R antag-2)
COc1ccccc1-[n+]1c(C)cc(/C=C2\Sc3ccccc3N2C)cc1C	CHO parental Ca 68.7, OX1R antag-2 61.6
CCOc1c(O)ccc(/C=C2\SC(=S)NC2=O)c1[N+](=O)[O-]	OX1R antag-1 49.5
NS(=O)(=O)c1ccc(CCNC(=O)COC(=O)/C=C/c2ccccc2Cl)cc1	TAAR1 agonist 42
COc1c(C)cc(C(=O)C2CCCN(C(=O)c3csc(C)n3)C2)cc1C (stereo not given)	none
Cc1nc(NC(=O)C(C)(C)C)sc1-c1nc(N)sc1-n1cc(-c2ccccc2)nn1	none (no result: OX1R antag-1, CHO parental Ca, OX1R antag-2)
CC1Cc2ccccc2N1C(=O)C1CCCN(S(=O)(=O)c2cccc3cccnc23)C1 (stereo not given)	OX1R antag-1 58.1
O=C1NC[C@@H](CCCCN2C[C@H](Cc3ccc(O)cc3)N(CCC3CCCCC3)C(=O)C2=O)N(CC2CCCCC2)C1=O	none (no result: OX1R antag-1, CHO parental Ca, OX1R antag-2)
CC(NC(=O)Nc1ccc(Cl)c(Cl)c1)C(c1ccccc1)N1CCOCC1 (stereo not given)	TAAR1 agonist 57.0
COc1ccc(OC)c(-n2c(-c3cnccn3)n[nH]c2=S)c1	none
COc1ccc(C(=O)CSc2nnc(CN3CCCCC3)n2-c2ccc(F)cc2)cc1	TAAR1 agonist 47
Cc1ccc(C(=O)N2NC(c3ccc(F)cc3)C3C(=O)N(c4ccc(C)cc4)C(=O)C32)cc1 (stereo not given)	none
O=S(c1ccc2ccccc2c1)c1cnns1 (stereo not given)	TAAR1 agonist 54.9
COC(=O)c1ccc(C(=O)N2CCCCCC2(C)C(=O)NC(C)C)cc1 (stereo not given)	none (no result: OX1R antag-1, CHO parental Ca, OX1R antag-2)
COC1=CC(=O)OC(c2ccccc2C(F)(F)F)C1 (stereo not given)	none (no result: OX1R antag-1, CHO parental Ca, OX1R antag-2)
O=C(Nc1ccccc1Br)C1CCCN1S(=O)(=O)c1cccc2nsnc12 (stereo not given)	OX1R antag-1 56.3
Cc1onc(-c2ccccc2Cl)c1C(=O)N1CCCc2ccccc21	OX1R antag-1 35
CC1CCC2(CC1)NC(=O)N(CC(=O)Nc1ccc(N3CCOCC3)cc1)C2=O (stereo not given)	CHO parental Ca 71.3
COc1ccc([N+](=O)[O-])cc1NS(=O)(=O)c1ccc(C)cc1	none
CCCCn1c(=O)nc2n(-c3ccccc3)c3ccccc3cc-2c1=O	none
O=C(N/N=C/c1cc(Cl)ccc1O)C(=O)Nc1ccccc1OC(F)(F)C(F)F	OX1R antag-1 69
Cc1cc(NC(=O)c2ccc(Cl)c([N+](=O)[O-])c2)no1	CHO parental Ca 43
O=C(COc1ccccc1C(=O)O)Nc1ccc(SC(F)F)cc1	none
Cc1c(C)c2c(OCC(=O)Nc3ccc(CCO)cc3)cc3c(c2oc1=O)CCC(C)(C)O3	TAAR1 antag 51.0
CCN=C1SC(C(=O)Nc2ccc(OC)cc2)CC(=O)N1CC (stereo not given)	TAAR1 antag 55
Cc1cn2c(=O)c3ncn(C4OC(CO)C(O)C4O)c3n(C)c2n1 (stereo not given)	none (no result: OX1R antag-1, CHO parental Ca, OX1R antag-2)
COc1ccc(CNC(=O)CN2C(=O)CSc3ccc(S(=O)(=O)N4CCOCC4)cc32)c(OC)c1	none
OCc1ccccc1OCc1ccccc1	none (no result: OX1R antag-1, CHO parental Ca, OX1R antag-2)
CCn1ncc(-c2ccnc3cc(C(=O)O)nn23)c1C	none

Screens from PubChem.
